Assay [1] deals with Mus musculus. In words: Proconvulsant action measured as the dose required to induce convulsions in 50% of mice that had been previously given a subconvulsant dose of PTZ (40 mg/kg, sc); No effect at a highest dose of 250 mg/kg. In kind it is functional, organism-based. Also on record: dose 250 mg/kg. Summed up:
(§1)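 Mice pretreated with a subconvulsant PTZ dose of 40 mg/kg sc. The dose inducing convulsions in 50% of animals was determined, with compounds tested up to 250 mg/kg. Values are means of at least three determinations, with ≤20% variation between experiments.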

Assay [2] addresses T1, GABA-A receptor; anion channel (Bos taurus) (UniProt P10063+P08220+P20237+P08219+P10064+P22300). Description: Inhibition of […] [3H]- Ro.15-1788 binding to benzodiazepine receptors in bovine brain membrane. It is filed as cell membranes.
Assay [3] addresses T1, GABA-A receptor; anion channel (Bos taurus). Description: Relative binding to GABA-A receptor in the presence and absence of GABA (GABA shift), Ki(-GABA)/Ki(+GABA). It is filed as protein-complex assay. Put shortly: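 Bovine brain membranes, frozen-thawed and washed in 50 mM Tris-citrate pH 7.4, used for displacement of radiolabeled antagonist [3H]Ro 15-1788. Ki reported as mean ± SEM of three determinations. GABA ratio taken as Ki without GABA divided by Ki with GABA.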

Assay [4] has as its system Mus musculus. In words: Antagonism of Diazepam (2.5 mg/kg, ip) anticonvulsant effect in mice treated with PTZ (80 mg/kg, sc), No effect to 250 mg/kg dose. In kind it is functional, organism-based. More on the design: dose 250 mg/kg. Summed up: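 Mice received diazepam 2.5 mg/kg ip plus convulsant PTZ 80 mg/kg sc. The dose of test compound that antagonizes the anticonvulsant effect of diazepam was determined, with a highest dose of 250 mg/kg. Values are means of at least three determinations.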

The target of assay [5] is GABA-A receptor; anion channel. In words: Displacement of [3H]- Ro.15-1788 from GABA-A central Benzodiazepine receptor (BzR) of Bovine cerebral cortex membrane. In kind it is tissue-based, Bos taurus. A general note: Loss of bound radioactivity is the signal in a displacement assay; it reports binding, not function.
Assay [6] addresses T1, GABA-A receptor; anion channel (Bos taurus). In words: (§2) Inhibition of [35S]-TBPS binding to GABA-A central Benzodiazepine Receptor of bovine cerebral cortex membranes. It is filed as tissue-based. As to conditions: concentration not given here. Summed up: (§3)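 [35S]TBPS binding run in the presence of GABA with compounds at 0.5 μM, on bovine brain membranes washed in Tris-citrate pH 7.4. […] Mean ± SE of three separate experiments.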

Assay [7] has as its system Mus musculus. Description: Dose required to antagonise the convulsant action of PTZ (80 mg/kg, sc) in 50% mice; No effect at a highest dose of 250 mg/kg. It is filed as functional, organism-based. More on the design: dose 250 mg/kg.
Assay [8] has as its target T1, GABA-A receptor; anion channel (Bos taurus). The description is as §2. It is filed as tissue-based. More on the design: concentration or dose not given beside the values. As to conditions: concentration not given here. Summed up:
as §3

Assay [9] relates to Mus musculus. Description: Antagonism of Diazepam (2.5 mg/kg, ip) anticonvulsant effect in mice treated with PTZ (80 mg/kg, sc). It is filed as functional. Put shortly: (§4)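 Mice; anticonvulsant value is the dose protecting 50% of animals from convulsions caused by PTZ 80 mg/kg sc; diazepam antagonism measured as dose reversing the anticonvulsant effect of diazepam 2.5 mg/kg ip in mice given PTZ 80 mg/kg sc. Top test dose 250 mg/kg; means of at least three determinations (≤20% between-experiment difference).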

Assay [10] deals with Mus musculus. Description: Proconvulsant action measured as the dose required to induce convulsions in 50% of mice that had been previously given a subconvulsant dose of PTZ (40 mg/kg, sc). In kind it is functional. Put shortly: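 Proconvulsant test in mice pretreated with subconvulsant PTZ 40 mg/kg sc; value is the dose inducing convulsions in 50% of animals. Highest test dose 250 mg/kg; means of at least three determinations, ≤20% difference between experiments.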

Assay [11] has as its system Mus musculus. Description: Dose required to antagonise the convulsant action of PTZ (80 mg/kg, sc) in 50% mice; No effect at a highest dose of 30 mg/kg. In kind it is functional, organism-based. More on the design: dose 30 mg/kg.
The subject of assay [12] is Mus musculus. In words: Proconvulsant action measured as the dose required to induce convulsions in 50% of mice that had been previously given a subconvulsant dose of PTZ (40 mg/kg, sc); No effect at a hieghst dose of 250 mg/kg. In kind it is functional, organism-based. More on the design: dose 250 mg/kg. Put shortly:
as §1

Assay [13] relates to Mus musculus. In words: Dose required by the compound in vivo to antagonise the convulsant action of PTZ (80 mg/kg, sc) in 50 % mice. It is filed as functional. Put shortly:
as §4

The test system of assay [14] is Mus musculus. Description: Dose required to antagonise the convulsant action of PTZ (80 mg/kg, sc) in 50% mice; No effect at a highest dose of 100 mg/kg. In kind it is functional, organism-based. More on the design: dose 100 mg/kg.
For assay [15], the system named is Mus musculus. Description: Proconvulsant action measured as the dose required to induce convulsions in 50% of mice that had been previously given a subconvulsant dose of PTZ (40 mg/kg, sc); No effect at a highest dose of 100 mg/kg. More on the design: dose 100 mg/kg. It is filed as functional, organism-based.

Activity calls are given as the source filed them. The rule behind the calls is not given here.

As to `Oc1c(-c2cccs2)nnc2nc3ccccc3n12`, the NE result in assay [1], in assay [4] and in [7] was “inactive” each time. Besides, the inhibition (usually the relative decrease from the control value, in per cent) in assay [2] is 99%; in assay [6] it was 28%. For the same compound, in assay [3], the GABA ratio was determined as 0.97. In addition, the affinity in assay [5] corresponds to a Ki of 13 nM.
With `Oc1ccc(-c2nnc3nc4ccccc4n3c2O)cc1`, the inhibition turned out to be 99% in assay [2] and 15% in assay [8]. The GABA ratio in assay [3] is 0.87. Also, the affinity in [5], expressed as Ki, was 74 nM.
`Cc1nnc2nc3ccccc3n2c1O` came in with an inhibition in assay [2] of 26%.
On the same count and under the same terms, then `COc1ccc(-c2nnc3nc4ccccc4n3c2O)cc1OC`, with 17%.
Regarding `COC(=O)c1cc2c(cn1)[nH]c1ccccc12` [BETA-CCM], in [9], the Diazepam antagonism is on record as 0.02. In addition, in assay [10], the Proconvulsant action was determined as 19.4. In [11], the NE result is “inactive”.
Take `COc1ccc(-c2nnc3nc4ccccc4n3c2O)cc1`: the inhibition turned out to be 89% in assay [2] and 5% in assay [8]. Moreover, in assay [3], the GABA ratio came to 1.25. Besides, the NE result in [4], in assay [12] and in assay [7] was “inactive” in each case. Further, the Ki – broadly, a dissociation constant, usually derived from enzyme kinetics or from competition with a known ligand – in [5] came out at 44 nM.
In the case of `Oc1c(-c2ccco2)nnc2nc3ccccc3n12`, the figures for the inhibition in [2] and in assay [8] were 93% and 25%, respectively. Further, the GABA ratio in [3] was found to be 0.98. The same compound returned an inhibition constant (Ki) in assay [5] of 56 nM.
Compound `Cn1c2ccccc2n2c(=O)c(-c3ccco3)nnc12` returned an inhibition in [2] of 68%.
Regarding `Cc1ccc(-c2nnc3nc4ccccc4n3c2O)cc1`, the inhibition in [2] turned out to be 56%.
`Oc1c(-c2ccc(Cl)cc2)nnc2nc3ccccc3n12` registered an inhibition in assay [2] of 34%.
For the compound `Oc1c(-c2ccsc2)nnc2nc3ccccc3n12`, the inhibition in [2] amounted to 85%. In addition, the GABA ratio in [3] worked out at 1.2. The compound further had an inhibitory constant (Ki) in [5] of 107 nM.
Turning to `CN1C(=O)CN=C(c2ccccc2)c2cc(Cl)ccc21` [DIAZEPAM], it took a dose of 0.4 mg/kg to reach the 50% effect level in assay [13] (ED50).
As for `CCOC(=O)c1ncn2c1CN(C)C(=O)c1cc(F)ccc1-2` [FLUMAZENIL], the NE entry in assay [14] and in assay [15] was “inactive” throughout. Also, the GABA ratio in [3] was found to be 0.9. This compound gave a Diazepam antagonism in assay [9] of 0.3. Besides, the inhibition in assay [8] amounted to 15%. In [5], affinity was put at a Ki of 0.09 nM.
Compound `Cn1c2ccccc2n2c(=O)c(-c3cccs3)nnc12` displayed an inhibition in assay [2] of 63%.
As to `Oc1c(-c2ccccc2)nnc2nc3ccccc3n12`, the NE entry in assay [1], in assay [4] and in assay [7] was “inactive” each time. Moreover, the inhibition in assay [2] was 97%; in assay [8], 35%. The GABA ratio in assay [3] turned out to be 1.2. The compound also registered an inhibitory constant (Ki) in [5] of 53 nM.
In assay [2], `Oc1ccc(-c2nnc3nc4ccccc4n3c2O)cc1O` registered an inhibition of 99%. Besides, the GABA ratio in [3] was 1.2. In addition, in assay [5], the Ki came to 170 nM.
In assay [2], `Cn1c2ccccc2n2c(=O)c(-c3ccc(Cl)cc3)nnc12` registered an inhibition of 30%.
In assay [2], `Cc1ccc(-c2nnc3nc4ccccc4n3c2O)s1` showed an inhibition of 83%. Besides, the GABA ratio in assay [3] amounted to 0.96. In [5], this compound registered a Ki of 115 nM.
For `Oc1cnnc2nc3ccccc3n12`, the inhibition in [2] turned out to be 11%.
As to `Cn1c2ccccc2n2c(=O)c(-c3ccccc3)nnc12`, the NE result in [1] and in assay [4] was “inactive” in each case. The inhibition was determined as 92% in assay [2] and 66% in assay [8]. Besides, the GABA ratio in assay [3] was found to be 1.7. Also, in assay [13], the ED50 (usually the dose at which the effect has come halfway, by size or by number of responders) came out at 60 mg/kg. This compound also had an inhibitory constant (Ki) in assay [5] of 860 nM.
`O=C1CN=C(c2ccccc2Cl)c2cc([N+](=O)[O-])ccc2N1` showed an inhibition in [8] of 100%.
In [2], `COc1ccc(-c2nnc3n(C)c4ccccc4n3c2=O)cc1` came in with an inhibition of 53%.
